Drawing on ChEMBL document CHEMBL1131384, “Synthesis and structure-activity relationships of potent and orally active 5-HT4 receptor antagonists: indazole and benzimidazolone derivatives” (J Med Chem, 1998), this text covers Relaxation, pKb and pKi for eight molecules.

Test [1] has as its target 5-hydroxytryptamine receptor 4 (Rattus norvegicus) (UniProt Q62758). Nature of the test: Antagonistic activity evaluated by ability to block serotonin induced relaxation (via 5-hydroxytryptamine 4 receptor) in carbamylcholine (10e-6 M) contracted esophagus at a concentration of 3*10e-8 M. The test is classed as functional. In short, it runs like this:
(§1)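 Isolated rat esophagus precontracted with carbamylcholine (10^-6 M), then challenged with serotonin (1 μM) in the presence of antagonist at the stated concentration or vehicle. Read-out is % relaxation to serotonin, given as mean ± SEM with the number of determinations.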

In test [2] the target is Serotonin 3 (5-HT3) receptor (Homo sapiens) (UniProt P46098+A5X5Y0+O95264+Q70Z44+Q8WXA8). Nature of the test: The compound was tested for binding affinity against 5-hydroxytryptamine 3 receptor in guinea pig ileum. The test is classed as tissue-based. The following applies: Cavia porcellus, target entry is the homologue from another species.
The target in test [3] is 5-hydroxytryptamine receptor 4 (Rattus norvegicus) (UniProt Q62758). Nature of the test: Antagonistic activity by ability to block serotonin induced relaxation (mediated by activation of 5-hydroxytryptamine 4 receptor) in carbamylcholine (10e-6 M) contracted esophagus at a concentration of 10e-6 M. It counts as functional, tissue-based. In short, it runs like this: (§2)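 Isolated rat esophagus precontracted with carbamylcholine (10^-6 M). Tissue was challenged with serotonin (1 µM) in the presence of the antagonist at a given concentration or of vehicle. Relaxation was recorded as % relaxation to 10^-6 M 5-HT, given as mean ± SEM with the number of determinations.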

Test [4] has the same target. In words: Antagonistic activity evaluated by ability to block serotonin induced relaxation (mediated by activation of 5-hydroxytryptamine 4 receptor) in carbamylcholine (10e-6 M) contracted esophagus at a concentration of 10e-5 M. The test is classed as functional, tissue-based. In a few lines: as §2
Test [5] concerns the target Serotonin 2 (5-HT2) receptor (Rattus norvegicus) (UniProt P30994+P08909+P14842). Nature of the test: Binding affinity against 5-hydroxytryptamine 2 receptor in serotonin-induced contraction of the rat aorta. It counts as tissue-based.
Test [6] concerns the target T1, Adrenergic receptor alpha-1 (Rattus norvegicus) (UniProt P15823+P23944+P43140). Nature of the test: Binding affinity for Alpha-1 adrenergic receptor in rat aorta determined by block of norepinephrine induced contraction of rat aorta. The test is classed as tissue-based.
Test [7] addresses 5-hydroxytryptamine receptor 4 (Rattus norvegicus) (UniProt Q62758). In words: Antagonistic activity evaluated by ability to block serotonin induced relaxation (mediated by activation of 5-hydroxytryptamine 4 receptor) in carbamylcholine (10e-6 M) contracted esophagus at a concentration of 10e-8 M. It counts as functional, tissue-based. In a few lines:
as §2

The target is the same in test [8]. Nature of the test: Antagonistic activity evaluated by ability to block serotonin induced relaxation via 5-hydroxytryptamine 4 receptor) in carbamylcholine (10e-6 M) contracted esophagus at a concentration of 0.1 mg/kg (p.o.). The test is classed as functional, organism-based. Set-up: dose 0.1 mg/kg. In short, it runs like this: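 Rats were dosed with the antagonist by oral gavage. Esophagus was removed 3 h after dosing and challenged ex vivo with serotonin. Read-out was % relaxation of the carbamylcholine-contracted tissue to 10^-6 M 5-HT, given as mean ± SEM with the number of determinations.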

In test [9] the target is T1, Adrenergic receptor alpha-1 (Rattus norvegicus). In words: Affinity for the alpha-1 adrenergic receptor determined by the displacement of [3H]prazosin from rat whole brain tissue. The test is classed as tissue-based.
In test [10] the target is 5-hydroxytryptamine receptor 4 (Rattus norvegicus) (UniProt Q62758). In words: Antagonistic activity by ability to block serotonin induced relaxation (mediated by activation of 5-hydroxytryptamine 4 receptor) in carbamylcholine (10e-6 M) contracted esophagus at a concentration of 10e-7 M. The test is classed as functional, tissue-based. In short, it runs like this: as §2

The target is the same in test [11]. In words: Antagonistic activity of compound was evaluated by ability to block serotonin induced relaxation (mediated by activation of 5-hydroxytryptamine 4 receptor) in carbamylcholine (10e-6 M) contracted esophagus at a concentration of 3*10e-7 M. It counts as functional. In short, it runs like this:
as §1

For test [12] the target is unchanged. In words: Antagonistic activity of compound was evaluated by ability to block serotonin induced relaxation (mediated by activation of 5-hydroxytryptamine 4 receptor) in carbamylcholine (10e-6 M) contracted esophagus at a concentration of 10e-7 M. The test is classed as functional. In a few lines: as §1

The structures appear in SMILES notation.

Sequence of Serotonin 2 (5-HT2) receptor (Rattus norvegicus) (P08909 whole entry, looked up): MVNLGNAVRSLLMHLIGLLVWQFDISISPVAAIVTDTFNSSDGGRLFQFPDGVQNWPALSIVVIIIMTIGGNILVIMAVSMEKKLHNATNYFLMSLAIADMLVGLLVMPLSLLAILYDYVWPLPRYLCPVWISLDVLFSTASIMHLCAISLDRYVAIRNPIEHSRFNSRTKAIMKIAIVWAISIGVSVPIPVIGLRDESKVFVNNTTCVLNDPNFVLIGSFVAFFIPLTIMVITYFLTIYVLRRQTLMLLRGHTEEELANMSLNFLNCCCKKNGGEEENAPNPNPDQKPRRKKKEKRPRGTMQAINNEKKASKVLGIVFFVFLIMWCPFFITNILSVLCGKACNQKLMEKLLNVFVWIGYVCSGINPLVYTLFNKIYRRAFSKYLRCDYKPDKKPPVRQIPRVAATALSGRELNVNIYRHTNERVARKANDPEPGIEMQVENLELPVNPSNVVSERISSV
Sequence of Serotonin 2 (5-HT2) receptor (Rattus norvegicus) (P14842 whole entry, looked up): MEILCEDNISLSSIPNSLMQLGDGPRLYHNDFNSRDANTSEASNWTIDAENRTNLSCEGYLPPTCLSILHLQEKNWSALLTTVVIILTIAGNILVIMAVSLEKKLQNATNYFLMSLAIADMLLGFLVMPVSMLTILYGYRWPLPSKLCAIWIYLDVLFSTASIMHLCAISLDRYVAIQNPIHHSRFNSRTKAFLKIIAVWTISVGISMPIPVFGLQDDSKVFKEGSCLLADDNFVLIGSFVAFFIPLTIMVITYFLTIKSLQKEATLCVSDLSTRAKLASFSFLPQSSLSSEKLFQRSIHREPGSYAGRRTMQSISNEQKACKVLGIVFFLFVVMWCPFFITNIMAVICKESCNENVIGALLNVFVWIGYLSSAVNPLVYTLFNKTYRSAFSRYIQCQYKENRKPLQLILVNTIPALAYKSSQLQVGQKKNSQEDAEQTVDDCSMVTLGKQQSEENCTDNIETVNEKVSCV
Sequence of Serotonin 2 (5-HT2) receptor (Rattus norvegicus) (P30994 whole entry, looked up): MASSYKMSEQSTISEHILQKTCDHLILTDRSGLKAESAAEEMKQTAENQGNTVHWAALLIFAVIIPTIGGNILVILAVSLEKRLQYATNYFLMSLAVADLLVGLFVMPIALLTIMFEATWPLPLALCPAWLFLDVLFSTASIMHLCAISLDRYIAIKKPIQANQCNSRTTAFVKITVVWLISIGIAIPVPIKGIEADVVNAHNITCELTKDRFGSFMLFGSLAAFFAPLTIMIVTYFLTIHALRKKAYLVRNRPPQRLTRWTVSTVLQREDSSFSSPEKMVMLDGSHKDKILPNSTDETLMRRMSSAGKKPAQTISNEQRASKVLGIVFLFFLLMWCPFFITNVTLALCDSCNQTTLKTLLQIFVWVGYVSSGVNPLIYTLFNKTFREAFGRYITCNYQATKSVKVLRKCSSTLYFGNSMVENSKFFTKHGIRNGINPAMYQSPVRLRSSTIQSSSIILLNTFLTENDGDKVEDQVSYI
Sequence of 5-hydroxytryptamine receptor 4 (Rattus norvegicus) (Q62758 whole entry): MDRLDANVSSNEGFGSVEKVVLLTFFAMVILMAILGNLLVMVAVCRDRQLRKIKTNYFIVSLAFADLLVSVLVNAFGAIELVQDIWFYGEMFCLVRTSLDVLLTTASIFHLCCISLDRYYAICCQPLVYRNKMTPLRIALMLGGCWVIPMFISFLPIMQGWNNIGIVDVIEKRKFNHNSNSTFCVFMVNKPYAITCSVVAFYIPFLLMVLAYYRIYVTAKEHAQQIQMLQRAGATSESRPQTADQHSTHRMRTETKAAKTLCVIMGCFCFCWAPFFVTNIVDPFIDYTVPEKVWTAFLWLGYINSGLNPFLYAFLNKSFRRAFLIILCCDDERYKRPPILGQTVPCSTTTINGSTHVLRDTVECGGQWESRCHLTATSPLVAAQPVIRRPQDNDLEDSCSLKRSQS

For orientation: pKb means the Kb on a negative log10 scale, so that one unit is a factor of ten. A low value points to a large Kb. Turning to `CC(C)n1nc(C(=O)NC2CCN(C)CC2)c2ccccc21`, in test [1], the Relaxation amounted to 37.3%. Further, in test [2], the pKb worked out at 6.3.

With `CN1[C@@H]2CC[C@H]1C[C@@H](NC(=O)c1cc(Cl)cc3c1OC(C)(C)C3)C2`, the figures for the Relaxation in test [3] and in [4] were 37% and 22.2%, respectively. The molecule further registered a pKb in [2] of 8.78.

Regarding `COc1cc(N)c(Cl)cc1C(=O)NC1CCN(CCCOc2ccc(F)cc2)CC1OC` (stereo not given), the Relaxation was 7% in test [3] and 20.3% in test [4]. In addition, the pKb in test [5] worked out at 7.89; in test [6], 6.7.

Take `CC(C)n1c(=O)n(C(=O)NC2CC3CCC(C2)N3C)c2ccccc21` (stereo not given): the values for the Relaxation in [3], in [1] and in test [7] were 2.7%, 13.8% and 55%, respectively. The same molecule gave a pKb in test [2] of 7.5.

One may read the pKi as the negative decadic logarithm of the Ki, by convention in mol/L. As to `CC(C)n1nc(C(=O)NCCCN2CCCCC2)c2ccccc21`, the Relaxation stood at 15% in test [8], 6.3% in [3], 27.3% in [10] and 14.3% in test [11]. In addition, in test [9], the pKi is < 4.5.

`CC(C)n1nc(C(=O)NC2CCN(Cc3ccccc3)CC2)c2ccccc21`: the Relaxation was 3.85% in test [3], 23.3% in test [1], 24.5% in test [10] and 38.5% in test [7]. Further, in [9], the pKi is < 4. Moreover, the pKb in test [5] was 5.5; in test [6], < 5.

Consider `CC(C)n1nc(C(=O)NCCN2CCCCC2)c2ccccc21`, for which the values for the Relaxation in [8], in test [10] and in test [4] were 38%, 22% and 6.6%, respectively. Moreover, in [9], the pKi is 4.8. The pKb in test [5] is < 5; in [6], 4.9; in test [2], 5.8.

Consider `CC(C)n1nc(C(=O)NC2CC3CCC(C2)N3C)c2ccccc21` (stereo not given), for which the Relaxation in test [12] amounted to 9%; in [3] it was 8%; in test [7], 43.2%.
